Reference: ChEMBL document CHEMBL1152833, “Synthesis of some novel N4-(naphtha[1,2-d]thiazol-2-yl)semicarbazides as potential anticonvulsants” (Eur J Med Chem, 2009)
The source made the active and inactive calls.

Tests used:
Mus musculus [1] = assay: Anticonvulsant activity against maximal electroshock-induced seizures in Swiss albino mouse at 300 mg/kg, ip after 4 hrs by MES test; type: functional, organism-based; set-up: dose 300 mg/kg
Summary of the method: (§1)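 Male Swiss albino mice (18–25 g) received compound i.p. at 30, 100 and 300 mg/kg. MES seizures were induced after 0.5 and 4 h, with a drop of 0.9% saline placed in the eye before the electrodes went on. Protection meant abolition of the hind-limb tonic extensor component. The tabulated value is the minimum dose protecting half or more of the mice.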

Mus musculus [2] = assay: Toxicity to Swiss albino mouse assessed as occurrence of myoclonic jerks at 300 mg/kg, ip after 0.5 hrs; type: organism-based; set-up: dose 300 mg/kg, route intraperitoneal; conditions: in vivo
Mus musculus [3] = assay: Neurotoxicity in Swiss albino mouse at 300 mg/kg, ip after 0.5 hrs by rotarod test; type: toxicity, organism-based; set-up: dose 300 mg/kg, route intraperitoneal; conditions: in vivo
Summary of the method: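 Male Swiss albino mice (18-25 g) received the compound i.p. at 30, 100 or 300 mg/kg and were tested on the rotarod 0.5 and 4 h later. Mice were pre-checked, and any that fell off within 30 s were excluded. Neurotoxicity was scored as falling off the rod. The value is the minimum dose affecting half or more of the mice.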

Mus musculus [4] = assay: Anticonvulsant activity in ip dosed Swiss albino mouse assessed as minimum drug concentration required for inhibition of pentylenetetrazole-induced seizures in half or more of mouse after 4 hrs by scPTZ test; type: functional
Summary of the method: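 Male Swiss albino mice (18–25 g) were dosed i.p. at 30, 100 and 300 mg/kg, examined at 0.5 and 4 h. PTZ 85 mg/kg (CD97) was given and the animals were […]. Protection meant absence of any threshold convulsion, i.e. clonic spasm lasting at least 5 s. The value is the minimum dose active in half or more of the mice.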

Mus musculus [5] = assay: Neurotoxicity in ip dosed Swiss albino mouse assessed as minimum drug concentration required for falling off the rotarod by half or more of mouse after 4 hrs by rotarod test; type: toxicity, organism-based; conditions: in vivo
Summary of the method: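 Rotarod test in male Swiss albino mice (18–25 g) after i.p. dosing at 30, 100 and 300 mg/kg, read at 0.5 and 4 h. Mice falling within 30 s in a pre-check were excluded. Neurotoxicity was scored as the minimum dose at which half or more of the mice fell off the rod.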

Mus musculus [6] = assay: Anticonvulsant activity in ip dosed Swiss albino mouse assessed as minimum drug concentration required for inhibition of maximal electroshock-induced seizure in half or more of mouse after 0.5 hrs by MES test; type: functional; summary of the method: as §1

`C/C(=N\NC(=O)Nc1nc2c(ccc3ccccc32)s1)c1ccc(C)cc1` was tested, and the Activity (Mus musculus [1]) was “inactive”, the Activity (Mus musculus [2]) was “Toxic” and the Activity (Mus musculus [3]) was “Non-toxic”. It also gave an Activity (Mus musculus [4]) of 300 mg/kg, an Activity (Mus musculus [5]) of 300 mg/kg and an Activity (Mus musculus [6]) of 300 mg/kg.
